Data from ChEMBL document CHEMBL2062435, “Synthesis and in vitro antibacterial activity of gemifloxacin derivatives containing a substituted benzyloxime moiety” (2012).

tested on: Klebsiella pneumoniae; test: Antimicrobial activity against extended spectrum beta-lactamases-producing Klebsiella pneumoniae 10-3 after 18-24 hrs by two-fold serial dilution method; type: functional
Outline: (§1)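 Agar-medium twofold serial dilution against Gram-positive and Gram-negative strains; MIC taken as the lowest compound concentration giving complete inhibition of bacterial growth after incubation at 35 °C for 18-24 h.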

Row | Compound | MIC [µg/mL]
1 | COc1ccc(CO/N=C2\CN(c3nc4c(cc3F)c(=O)c(C(=O)O)cn4C3CC3)CC2CN)cc1OC.CS(=O)(=O)O (racemic) | > 128

tested on: Enterococcus faecalis; test: Antimicrobial activity against Enterococcus faecalis 10-7 after 18-24 hrs by two-fold serial dilution method; type: functional; outline: as §1

Row | Compound | MIC [µg/mL]
2 | COc1ccc(CO/N=C2\CN(c3nc4c(cc3F)c(=O)c(C(=O)O)cn4C3CC3)CC2CN)cc1OC.CS(=O)(=O)O (racemic) | 1

tested on: Enterococcus faecium; test: Antimicrobial activity against Enterococcus faecium 10-5 after 18-24 hrs by two-fold serial dilution method; type: functional; outline: as §1

Row | Compound | MIC [µg/mL]
3 | COc1ccc(CO/N=C2\CN(c3nc4c(cc3F)c(=O)c(C(=O)O)cn4C3CC3)CC2CN)cc1OC.CS(=O)(=O)O (racemic) | 4

tested on: Streptococcus pneumoniae; test: Antimicrobial activity against extended spectrum beta-lactamases-producing Streptococcus pneumoniae 10-1 after 18-24 hrs by two-fold serial dilution method; type: functional; outline: as §1

Row | Compound | MIC [µg/mL]
4 | COc1ccc(CO/N=C2\CN(c3nc4c(cc3F)c(=O)c(C(=O)O)cn4C3CC3)CC2CN)cc1OC.CS(=O)(=O)O (racemic) | 0.5

tested on: Staphylococcus epidermidis; test: Antimicrobial activity against extended spectrum beta-lactamases-producing methicillin-sensitive Staphylococcus epidermidis 10-13 after 18-24 hrs by two-fold serial dilution method; type: functional; outline: as §1

Row | Compound | MIC [µg/mL]
5 | COc1ccc(CO/N=C2\CN(c3nc4c(cc3F)c(=O)c(C(=O)O)cn4C3CC3)CC2CN)cc1OC.CS(=O)(=O)O (racemic) | 0.5

tested on: Escherichia coli; test: Antimicrobial activity against Escherichia coli 10-2 after 18-24 hrs by two-fold serial dilution method; type: functional; outline: as §1

Row | Compound | MIC [µg/mL]
6 | COc1ccc(CO/N=C2\CN(c3nc4c(cc3F)c(=O)c(C(=O)O)cn4C3CC3)CC2CN)cc1OC.CS(=O)(=O)O (racemic) | 8

tested on: Klebsiella pneumoniae; test: Antimicrobial activity against Klebsiella pneumoniae 10-2 after 18-24 hrs by two-fold serial dilution method; type: functional; outline: as §1

Row | Compound | MIC [µg/mL]
7 | COc1ccc(CO/N=C2\CN(c3nc4c(cc3F)c(=O)c(C(=O)O)cn4C3CC3)CC2CN)cc1OC.CS(=O)(=O)O (racemic) | 128

tested on: Escherichia coli; test: Antimicrobial activity against Escherichia coli ATCC 25922 after 18-24 hrs by two-fold serial dilution method; type: functional; outline: as §1

Row | Compound | MIC [µg/mL]
8 | COc1ccc(CO/N=C2\CN(c3nc4c(cc3F)c(=O)c(C(=O)O)cn4C3CC3)CC2CN)cc1OC.CS(=O)(=O)O (racemic) | 0.06

tested on: Escherichia coli; test: Antimicrobial activity against Escherichia coli 10-1 after 18-24 hrs by two-fold serial dilution method; type: functional; outline: as §1

Row | Compound | MIC [µg/mL]
9 | COc1ccc(CO/N=C2\CN(c3nc4c(cc3F)c(=O)c(C(=O)O)cn4C3CC3)CC2CN)cc1OC.CS(=O)(=O)O (racemic) | 16

tested on: Pseudomonas aeruginosa; test: Antimicrobial activity against extended spectrum beta-lactamases-producing Pseudomonas aeruginosa 10-15 after 18-24 hrs by two-fold serial dilution method; type: functional; outline: as §1

Row | Compound | MIC [µg/mL]
10 | COc1ccc(CO/N=C2\CN(c3nc4c(cc3F)c(=O)c(C(=O)O)cn4C3CC3)CC2CN)cc1OC.CS(=O)(=O)O (racemic) | 1

tested on: Staphylococcus epidermidis; test: Antimicrobial activity against extended spectrum beta-lactamases-producing methicillin-resistant Staphylococcus epidermidis 10-10 after 18-24 hrs by two-fold serial dilution method; type: functional
Outline: (§2)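 Agar twofold serial dilution MIC against clinical isolates. MIC was taken as the lowest concentration giving complete inhibition of bacterial growth after incubation at 35 °C for 18-24 h.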

Row | Compound | MIC [µg/mL]
11 | COc1ccc(CO/N=C2\CN(c3nc4c(cc3F)c(=O)c(C(=O)O)cn4C3CC3)CC2CN)cc1OC.CS(=O)(=O)O (racemic) | 0.5

tested on: Klebsiella pneumoniae; test: Antimicrobial activity against extended spectrum beta-lactamases-producing Klebsiella pneumoniae 10-2 after 18-24 hrs by two-fold serial dilution method; type: functional; outline: as §1

Row | Compound | MIC [µg/mL]
12 | COc1ccc(CO/N=C2\CN(c3nc4c(cc3F)c(=O)c(C(=O)O)cn4C3CC3)CC2CN)cc1OC.CS(=O)(=O)O (racemic) | > 128

tested on: Staphylococcus aureus; test: Antimicrobial activity against extended spectrum beta-lactamases-producing methicillin-resistant Staphylococcus aureus 10-11 after 18-24 hrs by two-fold serial dilution method; type: functional; outline: as §2

Row | Compound | MIC [µg/mL]
13 | COc1ccc(CO/N=C2\CN(c3nc4c(cc3F)c(=O)c(C(=O)O)cn4C3CC3)CC2CN)cc1OC.CS(=O)(=O)O (racemic) | 0.5

tested on: Staphylococcus epidermidis; test: Antimicrobial activity against extended spectrum beta-lactamases-producing methicillin-sensitive Staphylococcus epidermidis 10-15 after 18-24 hrs by two-fold serial dilution method; type: functional; outline: as §1

Row | Compound | MIC [µg/mL]
14 | COc1ccc(CO/N=C2\CN(c3nc4c(cc3F)c(=O)c(C(=O)O)cn4C3CC3)CC2CN)cc1OC.CS(=O)(=O)O (racemic) | 4

tested on: Streptococcus pneumoniae; test: Antimicrobial activity against extended spectrum beta-lactamases-producing Streptococcus pneumoniae 10-4 after 18-24 hrs by two-fold serial dilution method; type: functional; outline: as §1

Row | Compound | MIC [µg/mL]
15 | COc1ccc(CO/N=C2\CN(c3nc4c(cc3F)c(=O)c(C(=O)O)cn4C3CC3)CC2CN)cc1OC.CS(=O)(=O)O (racemic) | 4

tested on: Klebsiella pneumoniae; test: Antimicrobial activity against Klebsiella pneumoniae 10-3 after 18-24 hrs by two-fold serial dilution method; type: functional; outline: as §1

Row | Compound | MIC [µg/mL]
16 | COc1ccc(CO/N=C2\CN(c3nc4c(cc3F)c(=O)c(C(=O)O)cn4C3CC3)CC2CN)cc1OC.CS(=O)(=O)O (racemic) | 4

tested on: Escherichia coli; test: Antimicrobial activity against Escherichia coli 10-3 after 18-24 hrs by two-fold serial dilution method; type: functional; outline: as §1

Row | Compound | MIC [µg/mL]
17 | COc1ccc(CO/N=C2\CN(c3nc4c(cc3F)c(=O)c(C(=O)O)cn4C3CC3)CC2CN)cc1OC.CS(=O)(=O)O (racemic) | 16

tested on: Pseudomonas aeruginosa; test: Antimicrobial activity against extended spectrum beta-lactamases-producing Pseudomonas aeruginosa 10-20 after 18-24 hrs by two-fold serial dilution method; type: functional; outline: as §1

Row | Compound | MIC [µg/mL]
18 | COc1ccc(CO/N=C2\CN(c3nc4c(cc3F)c(=O)c(C(=O)O)cn4C3CC3)CC2CN)cc1OC.CS(=O)(=O)O (racemic) | 0.06

tested on: Staphylococcus epidermidis; test: Antimicrobial activity against extended spectrum beta-lactamases-producing methicillin-sensitive Staphylococcus epidermidis 10-11 after 18-24 hrs by two-fold serial dilution method; type: functional; outline: as §1

Row | Compound | MIC [µg/mL]
19 | COc1ccc(CO/N=C2\CN(c3nc4c(cc3F)c(=O)c(C(=O)O)cn4C3CC3)CC2CN)cc1OC.CS(=O)(=O)O (racemic) | 2

tested on: Pseudomonas aeruginosa; test: Antimicrobial activity against Pseudomonas aeruginosa 10-12 after 18-24 hrs by two-fold serial dilution method; type: functional; outline: as §1

Row | Compound | MIC [µg/mL]
20 | COc1ccc(CO/N=C2\CN(c3nc4c(cc3F)c(=O)c(C(=O)O)cn4C3CC3)CC2CN)cc1OC.CS(=O)(=O)O (racemic) | 0.03

tested on: Enterococcus faecalis; test: Antimicrobial activity against Enterococcus faecalis 10-5 after 18-24 hrs by two-fold serial dilution method; type: functional; outline: as §1

Row | Compound | MIC [µg/mL]
21 | COc1ccc(CO/N=C2\CN(c3nc4c(cc3F)c(=O)c(C(=O)O)cn4C3CC3)CC2CN)cc1OC.CS(=O)(=O)O (racemic) | 0.5

tested on: Enterococcus faecalis; test: Antimicrobial activity against Enterococcus faecalis 10-6 after 18-24 hrs by two-fold serial dilution method; type: functional; outline: as §1

Row | Compound | MIC [µg/mL]
22 | COc1ccc(CO/N=C2\CN(c3nc4c(cc3F)c(=O)c(C(=O)O)cn4C3CC3)CC2CN)cc1OC.CS(=O)(=O)O (racemic) | 2

tested on: Staphylococcus aureus; test: Antimicrobial activity against extended spectrum beta-lactamases-producing methicillin-resistant Staphylococcus aureus 10-15 after 18-24 hrs by two-fold serial dilution method; type: functional; outline: as §2

Row | Compound | MIC [µg/mL]
23 | COc1ccc(CO/N=C2\CN(c3nc4c(cc3F)c(=O)c(C(=O)O)cn4C3CC3)CC2CN)cc1OC.CS(=O)(=O)O (racemic) | 0.125

tested on: Pseudomonas aeruginosa; test: Antimicrobial activity against extended spectrum beta-lactamases-producing Pseudomonas aeruginosa 10-9 after 18-24 hrs by two-fold serial dilution method; type: functional; outline: as §1

Row | Compound | MIC [µg/mL]
24 | COc1ccc(CO/N=C2\CN(c3nc4c(cc3F)c(=O)c(C(=O)O)cn4C3CC3)CC2CN)cc1OC.CS(=O)(=O)O (racemic) | 8

tested on: Staphylococcus epidermidis; test: Antimicrobial activity against extended spectrum beta-lactamases-producing methicillin-resistant Staphylococcus epidermidis 10-13 after 18-24 hrs by two-fold serial dilution method; type: functional; outline: as §2

Row | Compound | MIC [µg/mL]
25 | COc1ccc(CO/N=C2\CN(c3nc4c(cc3F)c(=O)c(C(=O)O)cn4C3CC3)CC2CN)cc1OC.CS(=O)(=O)O (racemic) | 0.25

tested on: Pseudomonas aeruginosa; test: Antimicrobial activity against extended spectrum beta-lactamases-producing Pseudomonas aeruginosa 10-18 after 18-24 hrs by two-fold serial dilution method; type: functional; outline: as §1

Row | Compound | MIC [µg/mL]
26 | COc1ccc(CO/N=C2\CN(c3nc4c(cc3F)c(=O)c(C(=O)O)cn4C3CC3)CC2CN)cc1OC.CS(=O)(=O)O (racemic) | 4

tested on: Klebsiella pneumoniae; test: Antimicrobial activity against extended spectrum beta-lactamases-producing Klebsiella pneumoniae 10-1 after 18-24 hrs by two-fold serial dilution method; type: functional; outline: as §1

Row | Compound | MIC [µg/mL]
27 | COc1ccc(CO/N=C2\CN(c3nc4c(cc3F)c(=O)c(C(=O)O)cn4C3CC3)CC2CN)cc1OC.CS(=O)(=O)O (racemic) | 64

tested on: Pseudomonas aeruginosa; test: Antimicrobial activity against extended spectrum beta-lactamases-producing Pseudomonas aeruginosa 10-5 after 18-24 hrs by two-fold serial dilution method; type: functional; outline: as §1

Row | Compound | MIC [µg/mL]
28 | COc1ccc(CO/N=C2\CN(c3nc4c(cc3F)c(=O)c(C(=O)O)cn4C3CC3)CC2CN)cc1OC.CS(=O)(=O)O (racemic) | 2

tested on: Escherichia coli; test: Antimicrobial activity against extended spectrum beta-lactamases-producing Escherichia coli 10-2 after 18-24 hrs by two-fold serial dilution method; type: functional; outline: as §1

Row | Compound | MIC [µg/mL]
29 | COc1ccc(CO/N=C2\CN(c3nc4c(cc3F)c(=O)c(C(=O)O)cn4C3CC3)CC2CN)cc1OC.CS(=O)(=O)O (racemic) | > 128

tested on: Escherichia coli; test: Antimicrobial activity against extended spectrum beta-lactamases-producing Escherichia coli 10-3 after 18-24 hrs by two-fold serial dilution method; type: functional; outline: as §1

Row | Compound | MIC [µg/mL]
30 | COc1ccc(CO/N=C2\CN(c3nc4c(cc3F)c(=O)c(C(=O)O)cn4C3CC3)CC2CN)cc1OC.CS(=O)(=O)O (racemic) | 16

tested on: Klebsiella pneumoniae; test: Antimicrobial activity against Klebsiella pneumoniae 10-4 after 18-24 hrs by two-fold serial dilution method; type: functional; outline: as §1

Row | Compound | MIC [µg/mL]
31 | COc1ccc(CO/N=C2\CN(c3nc4c(cc3F)c(=O)c(C(=O)O)cn4C3CC3)CC2CN)cc1OC.CS(=O)(=O)O (racemic) | > 128

tested on: Escherichia coli; test: Antimicrobial activity against extended spectrum beta-lactamases-producing Escherichia coli 10-4 after 18-24 hrs by two-fold serial dilution method; type: functional; outline: as §1

Row | Compound | MIC [µg/mL]
32 | COc1ccc(CO/N=C2\CN(c3nc4c(cc3F)c(=O)c(C(=O)O)cn4C3CC3)CC2CN)cc1OC.CS(=O)(=O)O (racemic) | 2

tested on: Staphylococcus aureus; test: Antimicrobial activity against extended spectrum beta-lactamases-producing methicillin-sensitive Staphylococcus aureus 10-13 after 18-24 hrs by two-fold serial dilution method; type: functional; outline: as §1

Row | Compound | MIC [µg/mL]
33 | COc1ccc(CO/N=C2\CN(c3nc4c(cc3F)c(=O)c(C(=O)O)cn4C3CC3)CC2CN)cc1OC.CS(=O)(=O)O (racemic) | 0.5

tested on: Enterococcus faecium; test: Antimicrobial activity against Enterococcus faecium 10-9 after 18-24 hrs by two-fold serial dilution method; type: functional; outline: as §1

Row | Compound | MIC [µg/mL]
34 | COc1ccc(CO/N=C2\CN(c3nc4c(cc3F)c(=O)c(C(=O)O)cn4C3CC3)CC2CN)cc1OC.CS(=O)(=O)O (racemic) | 4

tested on: Staphylococcus aureus; test: Antimicrobial activity against extended spectrum beta-lactamases-producing methicillin-sensitive Staphylococcus aureus 10-14 after 18-24 hrs by two-fold serial dilution method; type: functional; outline: as §1

Row | Compound | MIC [µg/mL]
35 | COc1ccc(CO/N=C2\CN(c3nc4c(cc3F)c(=O)c(C(=O)O)cn4C3CC3)CC2CN)cc1OC.CS(=O)(=O)O (racemic) | 0.06

tested on: Staphylococcus aureus; test: Antimicrobial activity against Staphylococcus aureus ATCC […] after 18-24 hrs by two-fold serial dilution method; type: functional; outline: as §1

Row | Compound | MIC [µg/mL]
36 | COc1ccc(CO/N=C2\CN(c3nc4c(cc3F)c(=O)c(C(=O)O)cn4C3CC3)CC2CN)cc1OC.CS(=O)(=O)O (racemic) | 0.03
